ChEMBL document CHEMBL3774376, “Synthesis, and anticonvulsant activity of new amides derived from 3-methyl- or 3-ethyl-3-methyl-2,5-dioxo-pyrrolidin-1-yl-acetic acids” (Bioorg Med Chem, 2016)
Calls of active or inactive are those of the source. The rule behind the calls is not given here.

How the values were obtained:
Mus musculus [1] = test: Neurotoxicity in CD1 albino mouse assessed as acute motor impairment at 300 mg/kg, ip measured after 0.5 hrs by rotarod test; type: toxicity, organism-based; conditions: in vivo
Procedure, shortened: (§1)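 Male CD-1 mice given 30, 100 or 300 mg/kg ip in 0.5% methylcellulose, tested at 0.5 and 4 h. Motor impairment was scored as failure to keep balance for at least 1 min on a rod rotating at 10 rpm. Minimum dose causing impairment reported.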

Mus musculus [2] = test: Neurotoxicity in CD1 albino mouse assessed as acute motor impairment at 300 mg/kg, ip after 4 hrs by rotarod test; type: toxicity, organism-based; conditions: in vivo; procedure, shortened: as §1
Mus musculus [3] = test: Anticonvulsant activity in ip dosed CD1 albino mouse assessed as time to peak effect; type: functional
Procedure, shortened: (§2)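 Quantitation in male CD-1 mice dosed ip at the previously estimated time of peak effect. Seizures were induced by MES or by sc pentylenetetrazole 85 mg/kg; rotarod at 10 rpm assessed motor impairment. Groups of six, at least three doses giving 10-90% effect.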

Mus musculus [4] = test: Anticonvulsant activity in ip dosed CD1 albino mouse assessed as protection against subcutaneous pentylenetetrazole-induced seizures; type: functional; procedure, shortened: as §2
[5] = Neurotoxicity in ip dosed CD1 albino mouse assessed as acute motor impairment by rotarod test; type: toxicity, organism-based; conditions: in vivo; procedure, shortened: as §2
Mus musculus [6] = species: Mus musculus; test: Protection index, ratio of TD50 for CD1 albino mouse to ED50 for protection against maximal electroshock-induced seizures in CD1 albino mouse; procedure, shortened: as §2
Mus musculus [7] = test: Protection index, ratio of TD50 for CD1 albino mouse to ED50 for protection against subcutaneous pentylenetetrazole-induced seizures in CD1 albino mouse; procedure, shortened: as §2
Mus musculus [8] = test: Antinociceptive activity in CD1 albino mouse assessed as reduction of formalin-induced licking response in neurogenic phase at 75.60 mg/kg, ip preincubated for 4 hrs measured after 5 mins; type: functional; design: scale not given: the % may be the effect or the level left
Mus musculus [9] = test: Antinociceptive activity in CD1 albino mouse assessed as reduction of formalin-induced licking response in inflammatory phase at 75.60 mg/kg, ip preincubated for 4 hrs measured after 15 to 20 mins; type: functional; design: scale not given: the % may be the effect or the level left
Mus musculus [10] = test: Antinociceptive activity in CD1 albino mouse assessed as reduction of formalin-induced licking response in inflammatory phase at 75.60 mg/kg, ip preincubated for 4 hrs measured after 20 to 25 mins; type: functional; design: scale not given: the % may be the effect or the level left
Mus musculus [11] = test: Antinociceptive activity in CD1 albino mouse assessed as reduction of formalin-induced licking response in inflammatory phase at 75.60 mg/kg, ip preincubated for 4 hrs measured after 25 to 30 mins; type: functional; design: scale not given: the % may be the effect or the level left
Mus musculus [12] = test: Local anesthetic activity in CD1 albino mouse assessed prolongation of time reaction at 2 % concentration after 20 secs by tail immersion test relative to vehicle control; type: functional
Procedure, shortened: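 Compound at 1 or 2% in 0.5% methylcellulose, injected sc (0.2 ml) about 1 cm from the tail root of male CD-1 mice. After 15 min, the distal 3 cm of the tail was immersed in 50 ± 0.5 °C water and withdrawal time measured, cut off at 20 s. n=8; mean ± SEM; % prolongation relative to vehicle.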

Rattus norvegicus = species: Rattus norvegicus; test: Displacement of [3H]BTX from voltage-sensitive Na+ channel site 2 in rat cerebral cortex synaptoneurosomes at 100 uM after 60 mins by liquid scintillation spectroscopic analysis; type: tissue-based
Procedure, shortened: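 Cerebral cortex synaptoneurosomes from rat, tested at 100 µM for inhibition of specific [3H]BTX binding to the voltage-sensitive Na+ channel site 2. Reported as % inhibition of control specific binding; run commercially.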

Mus musculus [13] = test: Anticonvulsant activity in ip dosed CD1 albino mouse assessed as protection against maximal electroshock-induced seizures; type: functional
Mus musculus [14] = test: Anticonvulsant activity in CD1 albino mouse assessed as protection against maximal electroshock-induced seizures at 100 to 300 mg/kg, ip after 0.5 hrs; type: functional; conditions: read-out: MED
Mus musculus [15] = test: Anticonvulsant activity in CD1 albino mouse assessed as protection against maximal electroshock-induced seizures at 100 to 300 mg/kg, ip after 4 hrs; type: functional; conditions: read-out: MED
Mus musculus [16] = test: Anticonvulsant activity in CD1 albino mouse assessed as protection against subcutaneous pentylenetetrazole-induced seizures at 100 to 300 mg/kg, ip after 0.5 hrs; type: functional; conditions: CD1, 0.5 h, read-out: MED
Procedure, shortened: (§3)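 Male CD-1 mice (16-26 g), compounds ip in 0.5% methylcellulose/water at 30, 100 or 300 mg/kg, 3-4 per group. At 0.5 or 4 h, pentylenetetrazole 85 mg/kg was injected sc. Protection was absence of clonic convulsions (at least 5 s) over a 30 min observation. Minimum active dose recorded.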

Mus musculus [17] = test: Anticonvulsant activity in CD1 albino mouse assessed as protection against subcutaneous pentylenetetrazole-induced seizures at 100 to 300 mg/kg, ip after 4 hrs; type: functional; conditions: CD1, 4 h, read-out: MED; procedure, shortened: as §3
Mus musculus [18] = test: Antinociceptive activity in CD1 albino mouse assessed as reduction of formalin-induced licking response in neurogenic phase at 82.74 mg/kg, ip preincubated for 30 mins measured after 5 mins; type: functional; design: scale not given: the % may be the effect or the level left
Mus musculus [19] = test: Antinociceptive activity in CD1 albino mouse assessed as reduction of formalin-induced licking response in inflammatory phase at 82.74 mg/kg, ip preincubated for 30 mins measured after 15 to 20 mins; type: functional; design: scale not given: the % may be the effect or the level left
Mus musculus [20] = test: Antinociceptive activity in CD1 albino mouse assessed as reduction of formalin-induced licking response in inflammatory phase at 82.74 mg/kg, ip preincubated for 30 mins measured after 20 to 25 mins; type: functional; design: scale not given: the % may be the effect or the level left
Mus musculus [21] = test: Antinociceptive activity in CD1 albino mouse assessed as reduction of formalin-induced licking response in inflammatory phase at 82.74 mg/kg, ip preincubated for 30 mins measured after 25 to 30 mins; type: functional; design: scale not given: the % may be the effect or the level left
Mus musculus [22] = test: Anticonvulsant activity in CD1 albino mouse assessed as protection against subcutaneous pentylenetetrazole-induced seizures at 300 mg/kg, ip after 4 hrs; type: functional, organism-based; procedure, shortened: as §3
Mus musculus [23] = test: Neurotoxicity in CD1 albino mouse assessed as acute motor impairment at 100 to 300 mg/kg, ip after 0.5 hrs by rotarod test; type: toxicity, organism-based; conditions: in vivo; procedure, shortened: as §1
Mus musculus [24] = test: Anticonvulsant activity in ip dosed CD1 albino mouse assessed as protection against 32 mA-current- for 3 secs induced seizure by 6Hz psychomotor seizure test; type: functional
Procedure, shortened: (§4)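 6-Hz corneal stimulation at 32 mA (6 Hz, 3 s) in male CD-1 mice dosed ip. Groups of six received several doses until at least three points fell between 10 and 90% protection. […] PI = TD50/ED50 (rotarod).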

Mus musculus [25] = species: Mus musculus; test: Protection index, ratio of TD50 for CD1 albino mouse to ED50 for protection against 32 mA-current- for 3 secs induced seizure in CD1 albino mouse by 6Hz psychomotor seizure test; procedure, shortened: as §4
Mus musculus [26] = test: Antinociceptive activity in CD1 albino mouse assessed as reduction of formalin-induced licking response in neurogenic phase at 70.08 mg/kg, ip preincubated for 30 mins measured after 5 mins; type: functional; design: scale not given: the % may be the effect or the level left
Mus musculus [27] = test: Antinociceptive activity in CD1 albino mouse assessed as reduction of formalin-induced licking response in inflammatory phase at 70.08 mg/kg, ip preincubated for 30 mins measured after 15 to 20 mins; type: functional; design: scale not given: the % may be the effect or the level left
Mus musculus [28] = test: Antinociceptive activity in CD1 albino mouse assessed as reduction of formalin-induced licking response in inflammatory phase at 70.08 mg/kg, ip preincubated for 30 mins measured after 25 to 30 mins; type: functional; design: scale not given: the % may be the effect or the level left
Mus musculus [29] = test: Anticonvulsant activity in ip dosed CD1 albino mouse assessed as time to peak effect by 6Hz psychomotor seizure test; type: functional; procedure, shortened: as §4
Mus musculus [30] = test: Anticonvulsant activity in CD1 albino mouse assessed as protection against subcutaneous pentylenetetrazole-induced seizures at 300 mg/kg, ip after 0.5 hrs; type: functional, organism-based; procedure, shortened: as §3

inhibition (Rattus norvegicus) | SMILES | Activity (Mus musculus [1]) | Activity (Mus musculus [2]) | Time (Mus musculus [3]) | ED50 (Mus musculus [4]) | TD50 [5] | Ratio TD50/ED50 (Mus musculus [6]) | Ratio TD50/ED50 (Mus musculus [7]) | Activity (Mus musculus [12]) | ED50 (Mus musculus [13]) | minimal effective dose (Mus musculus [14]) | minimal effective dose (Mus musculus [15]) | minimal effective dose (Mus musculus [16]) | Activity (Mus musculus [22]) | also measured
33.4% | CC1CC(=O)N(CC(=O)N2CCN(c3ccc(Cl)c(Cl)c3)CC2)C1=O (centres undefined) | Non-toxic | Non-toxic | 1 h | 54.1 mg/kg | 263 mg/kg | 3.48 | 4.86 | 14% | 75.6 mg/kg | 300 mg/kg | 100 mg/kg | 100 mg/kg | – | Activity (Mus musculus [8]): 61%; Activity (Mus musculus [9]): 100%; Activity (Mus musculus [10]): 95%; Activity (Mus musculus [11]): 95%; minimal effective dose (Mus musculus [17]): 100 mg/kg
28.5% | CC1CC(=O)N(CC(=O)N2CCN(c3cccc(Cl)c3)CC2)C1=O (centres undefined) | Non-toxic | Non-toxic | 1 h | 40.3 mg/kg | 323 mg/kg | 3.91 | 8 | 17% | 82.7 mg/kg | 100 mg/kg | 300 mg/kg | 100 mg/kg | inactive | Activity (Mus musculus [18]): 67%; Activity (Mus musculus [19]): 98%; Activity (Mus musculus [20]): 100%; Activity (Mus musculus [21]): 96%
63.5% | CCC1(C)CC(=O)N(CC(=O)N2CCN(c3cccc(C(F)(F)F)c3)CC2)C1=O (centres undefined) | – | Non-toxic | 0.5 h | – | 285 mg/kg | 4.06 | – | 46% | 70.1 mg/kg | 100 mg/kg | 100 mg/kg | – | inactive | MTC (Mus musculus [23]): 300 mg/kg; ED50 (Mus musculus [24]): 90.3 mg/kg; Ratio TD50/ED50 (Mus musculus [25]): 3.15; Activity (Mus musculus [26]): 40%; Activity (Mus musculus [27]): 100%; Activity (Mus musculus [28]): 99%; Time (Mus musculus [29]): 0.5 h; Activity (Mus musculus [30]): inactive
